Laboratory results published in ChEMBL document CHEMBL4270543, “Synthesis and biological evaluation of (1-aryl-1H-pyrazol-4-yl) (3,4,5-trimethoxyphenyl)methanone derivatives as tubulin inhibitors” (Eur J Med Chem, 2018).
Activity calls are given as the source filed them. The calls are words filed in the database; no cut-off is given here.

How the values were obtained:
A549 = assay: Antiproliferative activity against human A549 cells after 72 hrs by MTT assay; format: functional, cell-based; conditions: A549, 72 h
Procedure, shortened: (§1)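 Human tumour cells were exposed to the compound for 72 h, and growth was read by standard MTT assay. IC50 is the concentration giving 50% inhibition, taken as the average of three parallel experiments.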

HT-1080 = assay: Antiproliferative activity against human HT1080 cells after 72 hrs by MTT assay; format: functional, cell-based; conditions: HT-1080, 72 h; procedure, shortened: as §1
SGC-7901 [1] = assay: Antiproliferative activity against human SGC7901 cells after 72 hrs by MTT assay; format: functional, cell-based; conditions: SGC-7901, 72 h; procedure, shortened: as §1
L929 = assay: Cytotoxicity against mouse L929 cells after 72 hrs by MTT assay; format: cell-based; conditions: L929, 72 h
[2] = (§2) Inhibition of porcine brain tubulin polymerization preincubated for 1 min followed by GTP addition measured at 1 min time interval for 90 mins by fluorescence assay; design: species or system Sus scrofa
Procedure, shortened: (§3)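 Run with a commercial tubulin polymerization kit following the manufacturer's protocol. Tubulin was pre-incubated for 1 min with compound (2.5, 5, 10 or 20 µM) or DMSO vehicle, then GTP was added to start polymerization. Reactions were monitored at 37 °C.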

Sus scrofa [3] = organism: Sus scrofa; assay: as §2; procedure, shortened: as §3
Tubulin (Homo sapiens) = Tubulin (Homo sapiens) (UniProt P68371+Q9H4B7+P0DPH7+P68366+Q13509+Q71U36+P04350+Q3ZCM7+P07437+P68363+Q9BQE3+Q6PEY2+Q13885+Q9BVA1+Q9BUF5); assay: Inhibition of tubulin polymerization in human SGC7901 cells assessed as disruption of microtubule formation at 2 times antiproliferative IC50 after 24 hrs by DAPI staining based immunofluorescence microscopic method; format: cell-based
Procedure, shortened: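 SGC-7901 cells were treated for 24 h at 2-fold their antiproliferative IC50. Cells were stained with anti-α-tubulin-FITC antibody and then DAPI for DNA, and the microtubule network was examined by confocal microscopy.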

SGC-7901 [4] = assay: Cell cycle arrest in human SGC7901 cells assessed as accumulation at G2/M phase at 27 to 108 nM after 24 hrs by propidium iodide staining based flow cytometry (reference value: 15%); format: functional
SGC-7901 [5] = assay: Cell cycle arrest in human SGC7901 cells assessed as accumulation at G2/M phase after 24 hrs by propidium iodide staining based flow cytometry; format: functional
Procedure, shortened: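 SGC-7901 cells were treated for 24 h with a vehicle control run in parallel. Cell-cycle phase distribution was obtained by flow cytometry, with G2/M accumulation as the read-out.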

Sus scrofa [6] = organism: Sus scrofa; assay: Inhibition of porcine brain tubulin polymerization at 2.5 uM preincubated for 1 min followed by GTP addition measured at 1 min time interval for 90 mins by fluorescence assay; procedure, shortened: as §3
Sus scrofa [7] = organism: Sus scrofa; assay: Inhibition of porcine brain tubulin polymerization at 5 uM preincubated for 1 min followed by GTP addition measured at 1 min time interval for 90 mins by fluorescence assay; procedure, shortened: as §3

IC50 (A549) [µM] | IC50 (HT-1080) [µM] | IC50 (SGC-7901 [1]) [µM] | SMILES | also measured
20.6 | > 30 | 29.6 | COc1cc(C(=O)c2cnn(-c3ccc(C)cc3)c2N)cc(OC)c1OC | –
20.4 | 3.7 | 16.7 | COc1cc(C(=O)c2cnn(-c3cccc(Cl)c3)c2)cc(OC)c1OC | –
> 30 | > 30 | > 30 | COc1cc(C(=O)c2cnn(-c3ccccc3Cl)c2)cc(OC)c1OC | –
16.3 | 3.1 | 7.8 | CCc1ccc(-n2cc(C(=O)c3cc(OC)c(OC)c(OC)c3)cn2)cc1 | –
> 30 | > 30 | > 30 | COc1cc(C(=O)c2cnn(-c3ccc(Cl)cc3)c2N)cc(OC)c1OC | –
> 30 | > 30 | > 30 | COc1cc(C(=O)c2cnn(-c3ccc(Cl)cc3)c2)cc(OC)c1OC | –
18.7 | > 30 | 17.9 | COc1ccc(-n2cc(C(=O)c3cc(OC)c(OC)c(OC)c3)cn2)cc1 | –
> 30 | > 30 | > 30 | COc1cc(C(=O)c2cnn(-c3cccc(Cl)c3C)c2N)cc(OC)c1OC | –
11.3 | 5 | 24.7 | COc1cc(C(=O)c2cnn(-c3ccccc3)c2N)cc(OC)c1OC | –
> 30 | > 30 | > 30 | COc1cc(C(=O)c2cnn(-c3ccccc3C)c2N)cc(OC)c1OC | –
> 30 | > 30 | > 30 | COc1cc(C(=O)c2cnn(-c3cc(C)cc(C)c3)c2N)cc(OC)c1OC | –
> 30 | > 30 | > 30 | COc1cc(C(=O)c2cnn(-c3cc(C)ccc3C)c2N)cc(OC)c1OC | –
> 30 | > 30 | > 30 | COc1cc(C(=O)c2cnn(-c3ccc(F)cc3)c2N)cc(OC)c1OC | –
8.6 | 19.4 | > 30 | COc1cc(C(=O)c2cnn(-c3ccccc3)c2)cc(OC)c1OC | –
> 30 | > 30 | > 30 | CCc1ccc(-n2ncc(C(=O)c3cc(OC)c(OC)c(OC)c3)c2N)cc1 | –
> 30 | 17 | > 30 | COc1cc(C(=O)c2cnn(-c3ccc(C(C)C)cc3)c2)cc(OC)c1OC | –
> 30 | > 30 | > 30 | COc1cc(C(=O)c2cnn(-c3cccc(Br)c3)c2)cc(OC)c1OC | –
2.6 | 12.9 | 3.7 | COc1cc(C(=O)c2cnn(-c3cc(C)ccc3C)c2)cc(OC)c1OC | –

IC50 (A549) [µM] | IC50 (HT-1080) [µM] | IC50 (SGC-7901 [1]) [µM] | SMILES | also measured
> 30 | > 30 | > 30 | COc1cc(C(=O)c2cnn(-c3ccccc3Br)c2N)cc(OC)c1OC | –
> 30 | > 30 | > 30 | COc1cc(C(=O)c2cnn(-c3ccccc3C)c2)cc(OC)c1OC | –
0.11 | 0.16 | 0.054 | COc1cc(C(=O)c2cnn(-c3ccc(C)cc3)c2)cc(OC)c1OC | IC50 (L929): 65.7 µM; IC50 [2]: 9.17 µM; inhibition (Sus scrofa [3]): Dose-dependent effect; inhibition (Tubulin (Homo sapiens)): Active; Activity (SGC-7901 [4]): <=68%; Activity (SGC-7901 [5]): Dose-dependent effect
> 30 | > 30 | > 30 | COc1cc(C(=O)c2cnn(-c3ccc(C)cc3C)c2N)cc(OC)c1OC | –
> 30 | > 30 | > 30 | COc1cc(C(=O)c2cnn(-c3cccc(Br)c3)c2N)cc(OC)c1OC | –
> 30 | > 30 | > 30 | COc1cc(C(=O)c2cnn(-c3cccc(Cl)c3C)c2)cc(OC)c1OC | –
> 30 | > 30 | > 30 | COc1cc(C(=O)c2cnn(-c3ccc(C(C)C)cc3)c2N)cc(OC)c1OC | –
0.14 | 0.09 | 0.071 | COc1cc(/C(=N\O)c2cnn(-c3ccc(C)cc3)c2)cc(OC)c1OC (mixture of isomers) | IC50 (L929): 96.2 µM
14 | 2.8 | 6.5 | COc1cc(C(=O)c2cnn(-c3ccc(F)cc3)c2)cc(OC)c1OC | –
> 30 | > 30 | > 30 | COc1cc(C(=O)c2cnn(-c3ccccc3Br)c2)cc(OC)c1OC | –
0.032 | 0.027 | 0.023 | COc1cc(C(=O)c2csc(-c3ccccc3)n2)cc(OC)c1OC | IC50 (L929): 21 µM; inhibition (Sus scrofa [6]): Active; inhibition (Tubulin (Homo sapiens)): Active
2.3 | 1.6 | 1.9 | COc1cc(C(=O)c2cnn(-c3cc(C)cc(C)c3)c2)cc(OC)c1OC | –
> 30 | > 30 | > 30 | COc1cc(C(=O)c2cnn(-c3ccccc3Cl)c2N)cc(OC)c1OC | –
> 30 | > 30 | > 30 | COc1ccc(-n2ncc(C(=O)c3cc(OC)c(OC)c(OC)c3)c2N)cc1 | –
> 30 | > 30 | > 30 | COc1cc(C(=O)c2cnn(-c3cccc(Cl)c3)c2N)cc(OC)c1OC | –
– | – | – | CC(=O)O[C@H]1C(=O)[C@@]2(C)[C@H]([C@H](OC(=O)c3ccccc3)[C@]3(O)C[C@H](OC(=O)[C@H](O)[C@@H](NC(=O)c4ccccc4)c4ccccc4)C(C)=C1C3(C)C)[C@]1(OC(C)=O)CO[C@@H]1C[C@@H]2O | inhibition (Sus scrofa [7]): inactive
> 30 | 22.6 | > 30 | COc1cc(C(=O)c2cnn(-c3ccc(C)cc3C)c2)cc(OC)c1OC | –
